# Screens: PubChem, several laboratories
# Many of the other results were omitted from the sample, so hits are more common in it than they were.
# UPR XBP1 act – adaptive UPR (XBP1) activation | hit rate 0.33% among 330,000 | activation, % at 20 µM | AID 463104 | CHO-XBP1 luciferase reporter, IRE1-XBP1 UPR activation, luminescence; percent of tunicamycin response, DMSO as zero;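 active means versus positive control, 20 µM dose yields 30% or more activation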;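 further: 100% = tunicamycin at 10 µg/mL and 0% = DMSO only wells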
#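 assay system = CHO-XBP1 luciferase reporter cells | amount = 1000 cells/well | buffer or medium = F12 plus 10% FBS | compound dosing = single point, 20 µM final compound, 1% DMSO | incubation = 16-18 h cell attachment at 37 °C, then 6 h compound exposure | detection = Steady-Glo luminescence read | controls = tunicamycin 10 µg/mL and vehicle-only wells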
# FXN GAA850 act – increases GAA850 frataxin promoter reporter activity. HEK293 lucGAA850 FXN promoter luciferase reporter, 24 h; percent of 10 µM SAHA response. activation, % at 6 µM. hit rate 0.56% among 360,000. AID 540364;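 active means activation above the average of all compounds screened plus 3 SD, cutoff fixed separately per campaign, cut at about 7.5% in these data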;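 further: 0% = DMSO wells and 100% = 10 µM SAHA wells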
# CHOP inh – CHOP inhibition in unfolded protein response | CHO-K1 CHOP-promoter luciferase, tunicamycin-induced, 15-18 h | inhibition, % at 10 µM | hit rate 3.8% among 220,000 | AID 2732;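 active means compounds that reduced the stress-induced luciferase reporter signal by more than about 70% of percent inhibition, limit read from the data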;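 further: 0% = tunicamycin plus vehicle and 100% = wells without tunicamycin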
# UPR CHOP act – apoptotic UPR (CHOP) activation. CHO-CHOP luciferase reporter, luminescence; percent of tunicamycin response over DMSO baseline. activation, % at 10 µM. hit rate 0.34% among 330,000. AID 449763;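 active means at 10 µM dose, activation of 40% or more, normalized to positive control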;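 further: 100% = tunicamycin at 10 µg/mL and 0% = DMSO alone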
#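 Material: CHO-CHOP cells, stable luciferase reporter of PERK-eIF2a-CHOP signalling; quantity: 500 reporter cells seeded per well; buffer or medium: F12 medium containing 10% fetal bovine serum; compound: one dose, 10 µM in 0.5% DMSO; incubation: 6 h compound treatment, 37 °C; measured by: Steady-Glo luciferase luminescence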
# CHOP inh conf – confirmation of CHOP induction inhibitors | shares compounds with CHOP inh | inhibition, % at 10 µM | CHO-CHOP promoter luciferase reporter, tunicamycin-induced, luminescence | AID 504437 | hit rate 45% among 2,100;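 active means mean of three repeat readings of reporter signal inhibition above a set limit, cut at about 70% in these data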;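 further: 0% = tunicamycin plus vehicle and 100% = wells lacking tunicamycin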
# Starred values were filed as active, the others as inactive; . = not tested or not shown.
SMILES,UPR XBP1 act,FXN GAA850 act,CHOP inh,UPR CHOP act,CHOP inh conf
COc1cc(/C=C/c2noc(-c3ccccc3O)n2)cc(OC)c1OC,2.0,1.0,53.9,0.2,.
O=C1CCCN1CCCNc1nc(NCc2ccccc2)nc2ccsc12,.,0.7,.,.,.
CCCC(=O)NC(NC(=S)Nc1ccc(N=Nc2ccccc2)cc1)C(Cl)(Cl)Cl (configuration not stated),2.5,-7.7,99.7*,29.9,82.9*
CC(NC(=O)COC(=O)c1ccc2c(c1)S(=O)(=O)N=C1CCCCCN12)C12CC3CC(CC(C3)C1)C2 (configuration not stated),-0.6,3.5,104.3*,-1.8,-17.5
CNc1nc(N/N=C/c2cc([N+](=O)[O-])ccc2F)nc(Nc2ccccc2)n1,.,0.1,.,.,.
O=C(N=c1ccn(-c2nc3ccccc3nc2NS(=O)(=O)c2ccc(Cl)cc2)cc1)c1cccs1,1.6,-0.2,98.1*,1.4,-7.0
Cc1cc(C)nc(NS(=O)(=O)c2ccc(NC(=O)c3cc(-c4ccccc4)nc4ccccc34)cc2)n1,1.0,-1.4,102.4*,1.0,25.0
CC1(C(=O)Nc2cccc(OC(F)(F)F)c2)Cc2c(-c3cccc(C(N)=O)c3)ccnc2O1 (configuration not stated),.,-2.6,.,.,.
C=CCNc1nc(Nc2ccc(OC)cc2)nc(OC)n1,0.2,1.3,-4.5,-0.3,.
O=C(CCl)Nc1cccc(Oc2cnccn2)c1,-5.6,-0.3,.,2.6,.
Cc1cc(C(=O)CN2C(=O)CN(C)C2=O)c(C)n1-c1cccc(S(=O)(=O)N2CCOCC2)c1,0.6,1.3,15.3,-0.7,.
CC1=C(C)CS(=O)N(S(=O)(=O)c2ccc(Cl)cc2)C1 (configuration not stated),0.5,0.3,.,3.1,12.2
C=CCn1c(SCC(=O)N2c3ccccc3Sc3ccccc32)nnc1-c1ccco1,-0.1,0.5,-8.4,0.5,.
COc1cc(/C=C/C(=O)CC(=O)/C=C/c2ccc(O)c(OC)c2)ccc1O,-2.4,0.4,13.2,0.8,.
COc1ccc(Cl)cc1NC(=O)c1cc(-c2cc(C)ccc2O)n[nH]1,0.8,3.5,100.2*,-0.2,-9.1
Cc1ccc(CNC(=O)C2CCC(CNc3nc(=S)[nH]c4ccccc34)CC2)cc1 (configuration not stated),-0.3,-0.1,97.9*,-2.4,39.8
Cc1nn(C)c(C)c1/C=C(/C(=O)C(C)(C)C)n1cncn1,-4.5,0.0,-8.8,1.6,.
Cc1cc(C)nc(Nc2nc(C(N)Cc3ccc(Cl)cc3)cs2)n1 (configuration not stated),.,-1.2,.,.,.
COc1ccc(Nc2nc(N)nc(CSC(=S)N3CCN(C)CC3)n2)cc1,-0.7,2.6,2.7,1.6,.
CCCCN1C(=O)C(CC(=O)NCCCN(C)C)CC(C(=O)N(C)C)=C1C (configuration not stated),.,-1.9,.,.,.
O=C(Nc1ccccc1NC(=O)NC1CCCCC1)NC1CCCCC1,1.8,1.2,103.6*,3.4,114.1*
Cc1cc(=O)oc2cc(OCC(=O)NCCCN3CCOCC3)ccc12,-1.0,-0.2,99.8*,1.0,1.2
CCOc1cc(C)c(-c2onc(C(F)(F)F)c2-c2csc(C)n2)c(O)c1,1.7,0.9,104.9*,2.4,72.3*
CC1(C(=O)NS(=O)(=O)c2ccccc2Cl)CCN1C(=O)CCc1cccs1 (configuration not stated),.,0.3,.,.,.
CC1=CC(C)(C)N(C(=O)c2ccc(F)cc2)c2cc3c(cc21)OCO3,8.8,-1.0,98.0*,-3.9,71.1*
Cc1ccc(N2CC(C(=O)OCC(=O)c3c(N)n(CC(C)C)c(=O)n(C)c3=O)CC2=O)cc1 (configuration not stated),-0.5,-1.1,.,0.1,.
CC(C)CCn1c(N2CCN(c3cccc(Cl)c3)CC2)nc2c1c(=O)[nH]c(=O)n2C,4.6,1.0,105.8*,4.8,65.5
O=C(O)c1ccc(N/N=C/c2ccc3nccnc3c2)cc1,-6.0,-12.6,100.9*,-9.8,116.2*
Cc1ccc(C(=O)Oc2oc(-c3ccco3)nc2C=Nc2ccccc2)cc1,.,.,102.2*,.,-24.2
